According to ChEMBL document CHEMBL3259541, “Synthesis and biological evaluation of antimetastatic agents predicated upon dihydromotuporamine C and its carbocyclic derivatives” (J Med Chem, 2014):
pIC50: −log10 of the molar value. Calls of active or inactive are those of the source. No cut-off for these calls is given here.

Columns and labels:
Mus musculus [1] = assay: Toxicity in immune-compromised mouse assessed as adverse event at 2.66 mg/kg,ip 5 days per week for 2 weeks; type: organism-based; design: dose 2.66 mg/kg; conditions: in vivo
L3.6pl [2] = assay: Antimetastatic activity against human L3.6PL cells injected into pancreas of immune-compromised mouse assessed as liver micrometastasis at 2.66 mg/kg,ip 5 days per week for 2 weeks after 7 days of tumor cells inoculation by microscopically; type: functional, organism-based; design: dose 2.66 mg/kg
How it was run: (§1)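 Nu/nu mice engrafted with human L3.6pl pancreatic tumor cells; vehicle or compound given ip 5 days/week for 2 weeks (10 injections; 2.50 mg/kg for one agent, 2.66 mg/kg equimolar for the other), n=7 per group. Livers collected at termination; micrometastasis incidence and size scored macroscopically and on sections by H&E, human Ki67 and human cytokeratin-18 immunohistochemistry.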

L3.6pl [3] = assay: Effect on intracellular ceramide population in human L3.6PL cells assessed as sphingomyelin N18:0 level measured per mg of protein at 0.6 uM after 48 hrs incubation by mass spectrometry analysis (reference value: 0.38 +/- 0.11 nmol); type: functional
L3.6pl [4] = assay: Effect on intracellular ceramide population in human L3.6PL cells assessed as sphingomyelin N23:1 level measured per mg of protein at 0.6 uM after 48 hrs incubation by mass spectrometry analysis (reference value: 0.13 +/- 0.05 nmol); type: functional
L3.6pl [5] = assay: Effect on intracellular ceramide population in human L3.6PL cells assessed as sphingomyelin N25:1 level measured per mg of protein at 0.6 uM after 48 hrs incubation by mass spectrometry analysis (reference value: 0.02 +/- 0.02 nmol); type: functional
CHO = assay: Cytotoxicity against CHO cells assessed as cell growth after 48 hrs incubation by MTS assay in presence of 1 mM aminoguanidine; type: cell-based; conditions: Cricetulus griseus
How it was run: (§2)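 CHO and polyamine-transport-deficient CHO-MG* cells pretreated 24 h with 1 mM aminoguanidine, then exposed to compound for 48 h at 37 °C. Triplicate. IC50 taken as 50% growth inhibition. PTS selectivity expressed as the CHO-MG*/CHO IC50 ratio.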

polyamine transporter = assay: Selectivity ratio of IC50 for polyamine transporter deficient CHO-MG cells to IC50 for CHO cells by MTS assay; type: ADME, cell-based, Cricetulus griseus; conditions: chinese hamster, polyamine transporter deficient CHO-MG cells and CHO cells; read-out: Ratio IC50; how it was run: as §2
L3.6pl [6] = assay: Antimigratory activity against human L3.6PL cells assessed as cell migration inhibition after 48 hrs incubation by wound healing assay in presence of 250 uM aminoguanidine treated 24 hrs prior compound addition; type: functional, cell-based
L3.6pl [7] = assay: Antimetastatic activity against human L3.6PL cells injected into pancreas of immune-compromised mouse assessed as liver micrometastasis at 2.66 mg/kg,ip 5 days per week for 2 weeks after 7 days of tumor cells inoculation by Hematoxylin and eosin staining
L3.6pl [8] = assay: Antimetastatic activity against human L3.6PL cells injected into pancreas of immune-compromised mouse assessed as liver micrometastasis at 2.66 mg/kg,ip 5 days per week for 2 weeks after 7 days of tumor cells inoculation by human Ki67 immunohistochemical staining
[9] = Toxicity in immune-compromised mouse compound treated ip 5 days per week for 2 weeks; type: organism-based; conditions: in vivo
Mus musculus [10] = assay: Toxicity in immune-compromised mouse assessed as adverse event at 2.5 mg/kg,ip 5 days per week for 2 weeks; type: organism-based; design: dose 2.5 mg/kg; conditions: in vivo
L3.6pl [11] = assay: Antimetastatic activity against human L3.6PL cells injected into pancreas of immune-compromised mouse assessed as liver micrometastasis at 2.5 mg/kg,ip 5 days per week for 2 weeks after 7 days of tumor cells inoculation by microscopically; type: functional, organism-based; design: dose 2.5 mg/kg; how it was run: as §1
L3.6pl [12] = assay: Effect on intracellular ceramide population in human L3.6PL cells assessed as ceramide N22:1 level measured as contribution to total ceramide population at 0.6 uM after 48 hrs incubation by mass spectrometry analysis relative to untreated control
L3.6pl [13] = assay: Antimetastatic activity against human L3.6PL cells injected into pancreas of immune-compromised mouse assessed as liver micrometastasis at 2.5 mg/kg,ip 5 days per week for 2 weeks after 7 days of tumor cells inoculation by Hematoxylin and eosin staining
L3.6pl [14] = assay: Antimetastatic activity against human L3.6PL cells injected into pancreas of immune-compromised mouse assessed as liver micrometastasis at 2.5 mg/kg,ip 5 days per week for 2 weeks after 7 days of tumor cells inoculation by human Ki67 immunohistochemical staining

| SMILES | Activity (Mus musculus [1]) | Activity (L3.6pl [2]) | Activity (L3.6pl [3]) | Activity (L3.6pl [4]) | Activity (L3.6pl [5]) | pIC50 (CHO) | selectivity ratio (polyamine transporter) | inhibition (L3.6pl [6]) | Activity (L3.6pl [7]) | Activity (L3.6pl [8]) | MTD at 2 weeks [9] | Activity (Mus musculus [10]) | Activity (L3.6pl [11]) | fold change (FC) (L3.6pl [12]) | Activity (L3.6pl [13]) | Activity (L3.6pl [14]) |
| --- | --- | --- | --- | --- | --- | --- | --- | --- | --- | --- | --- | --- | --- | --- | --- | --- |
| Cl.NCCCNCCCNCC1CCCCCCCCCCCCCC1 | Non-toxic | Active | 0.54 nmol | 0.17 nmol | 0.03 nmol | 4.08 | 1 | Dose-dependent effect | Active | Active |  |  |  |  |  |  |
| Cl.NCCCNCCCN1CCCCCCCCCCCCCC1 |  |  | 0.47 nmol | 0.15 nmol | 0.03 nmol | 5.54 | 1 |  |  |  | 2.5 mg/kg | Non-toxic | inactive | 2.8 | inactive | inactive |
